concentration, Drug uptake and bioavailability data for 5 compounds are collected here from ChEMBL document CHEMBL1136978, “Aryl urea derivatives of spiropiperidines as NPY Y5 receptor antagonists” (Bioorg Med Chem Lett, 2009).

SMILES strings stand for the structures. Where only a bound is given, the exact number is not on record here.

The term bioavailability denotes dose-corrected exposure relative to a reference, in per cent. A high value points to good availability.

Type in all cases: ADME, organism-based
Data set [1] is described as follows: Plasma concentration in rat at 10 mg/kg, po after 2 hrs. The arrangement: dose 10 mg/kg, route oral. An outline of the steps: (§1)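 Single oral dose of 10 mg/kg to rats (n = 3). Plasma (µM), brain (nmol/g tissue) and CSF (µM) levels taken at 2 h post-dose.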
Data set [2] can be described thus: Drug level in rat cerebrospinal fluid at 10 mg/kg, po after 2 hrs. Set-up: dose 10 mg/kg, route oral. The following applies: read-out: Drug uptake. An outline of the steps: as §1
The test system of a further data set is Brain. Nature of the data set: Drug level in rat brain at 10 mg/kg, po after 2 hrs measured per gram of tissue. Set-up: dose 10 mg/kg, route oral. The conditions noted are these: in vivo. The essentials:
as §1

The nature of data set [3]: Oral bioavailability in rat at 3 mg/kg, iv and 10 mg/kg, po. The conditions noted are these: in vivo.

On to `O=C1OC2(CCN(C(=O)Nc3ncc(-c4ccccc4)cn3)CC2)c2ccccc21`, for which the concentration at 2 h was found to be 3860 nM in data set [1] and 130 nM in data set [2]. The same compound displayed a Drug uptake with Brain of 0.26 nmol/g.
As for `O=C1Cc2ccccc2C2(CCN(C(=O)Nc3cnc(-c4ccccc4)cn3)CC2)N1`, the bioavailability in data set [3] stood at 3%.
Take `O=C1OC2(CCN(C(=O)Nc3cc(-c4ccc(Cl)cc4)no3)CC2)c2ccccc21`: the figures for the concentration at 2 h in data set [1] and in data set [2] were 1420 nM and < 10 nM, respectively. In the data set on Brain, this compound returned a Drug uptake of 1.09 nmol/g.
As for `O=C1OC2(CCN(C(=O)Nc3cnc(-c4ccccc4)cn3)CC2)c2ccccc21`, the concentration at 2 h in data set [1] amounted to 2980 nM; in data set [2] it was 100 nM. In data set [3], this compound registered a bioavailability of 49%. For the same compound, the Drug uptake with Brain was determined as 2.92 nmol/g.
Take `O=C1NC2(CCN(C(=O)Nc3cnc(-c4ccccc4)cn3)CC2)c2ccccc21`: the concentration at 2 h in data set [1] is 360 nM. In addition, the bioavailability in data set [3] is 8%. The compound further had a Drug uptake with Brain of 0.029 nmol/g.
